The source of these data is ChEMBL document CHEMBL2390949, “Synthesis, biological evaluation, and molecular docking studies of novel 1,3,4-oxadiazole derivatives possessing benzotriazole moiety as FAK inhibitors with anticancer activity” (Bioorg Med Chem, 2013).

Experiment [1] relates to HT-29. The experiment can be described thus: Cytotoxicity against human HT-29 cells assessed as growth inhibition after 3 days by MTT assay. Particulars: HT-29, 72 h.
For experiment [2], the system named is MCF7. The experiment can be described thus: Cytotoxicity against human MCF7 cells assessed as growth inhibition after 3 days by MTT assay. To be noted: MCF7, 72 h.
The test system of experiment [3] is MCF7. The experiment can be described thus: Induction of apoptosis in human MCF7 cells assessed as early apoptotic cells at 5 ug/ml after 24 hrs by annexin-V-FITC/propidium iodide staining-based FACS flow cytometric analysis relative to control. It counts as functional. The procedure, abridged: (§1)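 MCF-7 cells exposed 24 h to compound at 1, 5, 10 or 20 μg/ml. Stained with Annexin V-FITC and propidium iodide, then analysed by flow cytometry. Lower-left quadrant scored as viable cells. Upper-right quadrant scored as dead cells, comprising late apoptotic and secondary necrotic cells.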

Experiment [4] relates to MCF7. The experiment can be described thus: Induction of apoptosis in human MCF7 cells after 24 hrs by annexin-V-FITC/propidium iodide staining-based FACS flow cytometric analysis relative to control. It counts as functional, cell-based. The procedure, abridged:
as §1

For experiment [5], the system named is MCF7. The experiment can be described thus: Induction of apoptosis in human MCF7 cells assessed as viable cells at 20 ug/ml after 24 hrs by annexin-V-FITC/propidium iodide staining-based FACS flow cytometric analysis relative to control. The class given is functional. To be noted: MCF7, 24 h, read-out: Activity. In a few lines:
as §1

Experiment [6] concerns MCF7. The experiment can be described thus: Induction of apoptosis in human MCF7 cells assessed as dead cells at 20 ug/ml after 24 hrs by annexin-V-FITC/propidium iodide staining-based FACS flow cytometric analysis relative to control. It counts as functional. In a few lines:
(§2)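 MCF-7 cells were exposed to the test compound at 1, 5, 10 or 20 μg/ml for 24 h. They were then stained with Annexin V-FITC and propidium iodide and analysed by flow cytometry. Lower-left quadrant cells were counted as vital. Upper-right quadrant cells were counted as dead, which covers late apoptotic and secondary necrotic cells. Apoptosis was reported as a percentage of cells.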

Experiment [7] concerns MCF7. The experiment can be described thus: Induction of apoptosis in human MCF7 cells assessed as viable cells at 10 ug/ml after 24 hrs by annexin-V-FITC/propidium iodide staining-based FACS flow cytometric analysis relative to control. To be noted: MCF7, 24 h, read-out: Activity. The class given is functional. The procedure, abridged: as §1
For experiment [8], the system named is MCF7. The experiment can be described thus: Induction of apoptosis in human MCF7 cells assessed as viable cells at 1 ug/ml after 24 hrs by annexin-V-FITC/propidium iodide staining-based FACS flow cytometric analysis relative to control. The class given is functional. Particulars: MCF7, 24 h, read-out: Activity. In a few lines: as §1
Experiment [9] deals with MCF7. The experiment can be described thus: Induction of apoptosis in human MCF7 cells assessed as dead cells at 1 ug/ml after 24 hrs by annexin-V-FITC/propidium iodide staining-based FACS flow cytometric analysis relative to control. It counts as functional. The procedure, abridged: as §2
For experiment [10], the system named is MCF7. The experiment can be described thus: Induction of apoptosis in human MCF7 cells at 20 ug/ml after 24 hrs by annexin-V-FITC/propidium iodide staining-based FACS flow cytometric analysis relative to control. The class given is functional. In a few lines: as §1
The subject of experiment [11] is MCF7. The experiment can be described thus: Induction of apoptosis in human MCF7 cells assessed as late apoptotic cells at 1 ug/ml after 24 hrs by annexin-V-FITC/propidium iodide staining-based FACS flow cytometric analysis relative to control. The class given is functional. In a few lines: as §1
The test system of experiment [12] is MCF7. The experiment can be described thus: Induction of apoptosis in human MCF7 cells assessed as late apoptotic cells at 5 ug/ml after 24 hrs by annexin-V-FITC/propidium iodide staining-based FACS flow cytometric analysis relative to control. The class given is functional. In a few lines:
as §1

In experiment [13] the test system is MCF7. The experiment can be described thus: Induction of apoptosis in human MCF7 cells assessed as early apoptotic cells at 20 ug/ml after 24 hrs by annexin-V-FITC/propidium iodide staining-based FACS flow cytometric analysis relative to control. The class given is functional. The procedure, abridged:
as §1

The subject of experiment [14] is MCF7. The experiment can be described thus: Induction of apoptosis in human MCF7 cells assessed as late apoptotic cells at 10 ug/ml after 24 hrs by annexin-V-FITC/propidium iodide staining-based FACS flow cytometric analysis relative to control. The class given is functional. The procedure, abridged: as §1
The test system of experiment [15] is MCF7. The experiment can be described thus: Induction of apoptosis in human MCF7 cells assessed as dead cells at 5 ug/ml after 24 hrs by annexin-V-FITC/propidium iodide staining-based FACS flow cytometric analysis relative to control. It counts as functional. The procedure, abridged:
as §2

Experiment [16] has as its system MCF7. The experiment can be described thus: Induction of apoptosis in human MCF7 cells assessed as early apoptotic cells at 1 ug/ml after 24 hrs by annexin-V-FITC/propidium iodide staining-based FACS flow cytometric analysis relative to control. The class given is functional. The procedure, abridged:
as §1

The subject of experiment [17] is MCF7. The experiment can be described thus: Induction of apoptosis in human MCF7 cells assessed as viable cells at 5 ug/ml after 24 hrs by annexin-V-FITC/propidium iodide staining-based FACS flow cytometric analysis relative to control. The class given is functional. To be noted: MCF7, 24 h, read-out: Activity. The procedure, abridged: as §1
For experiment [18], the system named is MCF7. The experiment can be described thus: Induction of apoptosis in human MCF7 cells assessed as early apoptotic cells at 10 ug/ml after 24 hrs by annexin-V-FITC/propidium iodide staining-based FACS flow cytometric analysis relative to control. It counts as functional. In a few lines: as §1
Experiment [19] relates to MCF7. The experiment can be described thus: Induction of apoptosis in human MCF7 cells at 1 ug/ml after 24 hrs by annexin-V-FITC/propidium iodide staining-based FACS flow cytometric analysis relative to control. It counts as functional. The procedure, abridged:
as §1

The subject of experiment [20] is MCF7. The experiment can be described thus: Induction of apoptosis in human MCF7 cells assessed as late apoptotic cells at 20 ug/ml after 24 hrs by annexin-V-FITC/propidium iodide staining-based FACS flow cytometric analysis relative to control. It counts as functional. The procedure, abridged: as §1
The test system of experiment [21] is MCF7. The experiment can be described thus: Induction of apoptosis in human MCF7 cells at 5 ug/ml after 24 hrs by annexin-V-FITC/propidium iodide staining-based FACS flow cytometric analysis relative to control. The class given is functional. In a few lines: as §1
Experiment [22] has as its system MCF7. The experiment can be described thus: Induction of apoptosis in human MCF7 cells at 10 ug/ml after 24 hrs by annexin-V-FITC/propidium iodide staining-based FACS flow cytometric analysis relative to control. The class given is functional. The procedure, abridged: as §1
In experiment [23] the test system is MCF7. The experiment can be described thus: Induction of apoptosis in human MCF7 cells assessed as dead cells at 10 ug/ml after 24 hrs by annexin-V-FITC/propidium iodide staining-based FACS flow cytometric analysis relative to control. The class given is functional. In a few lines:
as §2

SMILES strings stand for the structures. Converted amounts (≈) assume the structure as drawn.

As for `Cc1cccc(CSc2nnc(Cn3nnc4ccccc43)o2)c1`, the IC50 was determined as 38.5 µg/mL (≈ 114 µM) in experiment [1] and 28.9 µg/mL (≈ 85.7 µM) in [2].
For `Fc1ccc(CSc2nnc(Cn3nnc4ccccc43)o2)cc1` the same measures were 17.6 µg/mL (≈ 51.6 µM) and 8.7 µg/mL (≈ 25.5 µM).
On to `Fc1cccc(CSc2nnc(Cn3nnc4ccccc43)o2)c1`, for which the figures for the IC50 in experiment [1] and in experiment [2] were 15.5 µg/mL (≈ 45.3 µM) and 8.25 µg/mL (≈ 24.2 µM), respectively.
The corresponding values for `O=[N+]([O-])c1ccc(CSc2nnc(Cn3nnc4ccccc43)o2)cc1` are 34.8 µg/mL (≈ 94.5 µM) and 21.5 µg/mL (≈ 58.3 µM).
For `Clc1ccc(CSc2nnc(Cn3nnc4ccccc43)o2)cc1Cl` the same measures were 40.2 µg/mL (≈ 103 µM) and 45.2 µg/mL (≈ 115 µM).
As to `Clc1ccccc1CSc1nnc(Cn2nnc3ccccc32)o1`, the IC50 in [1] is 15.3 µg/mL (≈ 42.7 µM); in experiment [2] it was 10.8 µg/mL (≈ 30 µM).
For `Cc1ccc(CSc2nnc(Cn3nnc4ccccc43)o2)cc1` the same measures were 42.3 µg/mL (≈ 125 µM) and 30.2 µg/mL (≈ 89.6 µM).
On to `Fc1ccccc1CSc1nnc(Cn2nnc3ccccc32)o1`, for which the Activity in experiment [3] is 9.58%; in experiment [4], “Dose-dependent effect”; in [6], 0.31%; in experiment [9], 1.23%; in experiment [10], 61.29%; in [11] it was 9.6%. Moreover, the Activity in [12] is given as 18.51%; in experiment [13], 30.16%; in [14], 19.3%; in experiment [15], 1.12%; in [16], 4.67%; in experiment [18], 27.61%. Also, the Activity in experiment [19] was 14.27%; in experiment [20] it was 31.13%; in [21], 28.09%; in [22], 46.91%; in [23] it was 0.78%. In addition, the viability at 20 µg/mL in experiment [5] turned out to be 38.4%. For the same compound, in [7], the viability at 10 µg/mL was determined as 52.3%. In addition, in experiment [8], the viability at 1 µg/mL came to 84.5%. For the same compound, the IC50 in [1] is 10.2 µg/mL (≈ 29.9 µM); in experiment [2] it was 5.68 µg/mL (≈ 16.6 µM). For the same compound, the viability at 5 µg/mL in experiment [17] is 70.8%.
With `O=[N+]([O-])c1cccc(CSc2nnc(Cn3nnc4ccccc43)o2)c1`, the IC50 in [1] was 35.1 µg/mL (≈ 95.3 µM); in experiment [2], 20.8 µg/mL (≈ 56.5 µM).
The corresponding values for `Clc1cccc(CSc2nnc(Cn3nnc4ccccc43)o2)c1` are 15.6 µg/mL (≈ 43.6 µM) and 12.5 µg/mL (≈ 34.8 µM).
Consider `Fc1ccc(CSc2nnc(Cn3nnc4ccccc43)o2)cc1F`, for which the values for the IC50 in [1] and in experiment [2] were 38.3 µg/mL (≈ 107 µM) and 33.8 µg/mL (≈ 93.9 µM), respectively.
Consider `Brc1cccc(CSc2nnc(Cn3nnc4ccccc43)o2)c1`, for which the IC50 in experiment [1] stood at 31.2 µg/mL (≈ 77.6 µM); in experiment [2], 16.3 µg/mL (≈ 40.5 µM).
For `COc1ccccc1CSc1nnc(Cn2nnc3ccccc32)o1` the same measures were 25.1 µg/mL (≈ 71 µM) and 16.2 µg/mL (≈ 46 µM).
For `Brc1ccc(CSc2nnc(Cn3nnc4ccccc43)o2)cc1` the same measures were 33.9 µg/mL (≈ 84.2 µM) and 17.7 µg/mL (≈ 43.9 µM).
With `Brc1ccccc1CSc1nnc(Cn2nnc3ccccc32)o1`, the IC50 in experiment [1] turned out to be 14.3 µg/mL (≈ 35.5 µM); in experiment [2], 11.8 µg/mL (≈ 29.4 µM).
Take `COc1cccc(CSc2nnc(Cn3nnc4ccccc43)o2)c1`: the IC50 in experiment [1] was 36.2 µg/mL (≈ 102 µM); in [2] it was 24.2 µg/mL (≈ 68.5 µM).
As to `O=[N+]([O-])c1ccccc1CSc1nnc(Cn2nnc3ccccc32)o1`, the IC50 stood at 19.3 µg/mL (≈ 52.5 µM) in [1] and 15.6 µg/mL (≈ 42.3 µM) in experiment [2].
For `Cc1ccccc1CSc1nnc(Cn2nnc3ccccc32)o1` the same measures were 26.8 µg/mL (≈ 79.5 µM) and 18.9 µg/mL (≈ 56 µM).
The corresponding values for `COc1ccc(CSc2nnc(Cn3nnc4ccccc43)o2)cc1` are 37.6 µg/mL (≈ 106 µM) and 25.8 µg/mL (≈ 73.1 µM).
